This passage reports Activity, GI50 and inhibition results from ChEMBL document CHEMBL3868583, “6-Aryl substituted 4-(4-cyanomethyl) phenylamino quinazolines as a new class of isoform-selective PI3K-alpha inhibitors” (Eur J Med Chem, 2016).

Data set [1] deals with Mus musculus. As to the kind of experiment: Toxicity in Swiss mouse implanted with Swiss mouse EAC cells assessed as body weight at 70 mg/kg, ip administered for 1 to 9 days measured on day 9 (reference value: 27.7 g). It is filed as organism-based, Ehrlich. The note with it: in vivo.
For data set [2], the system named is PC-3. As to the kind of experiment: Induction of cell cycle arrest in human PC3 cells assessed as accumulation at G1 phase at 30 uM after 24 hrs by propidium iodide-staining based FACS analysis (reference value: 39 %). It is filed as functional. Summed up:
(§1)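 MCF-7 or PC-3 cells treated at indicated concentrations for 24 h, pelleted, PBS-washed, fixed in ice-cold 70% ethanol overnight at 4 °C. RNase 0.2 mg/mL 1 h at 37 °C, propidium iodide 10 µg/mL 30 min dark. 10,000 events (FL2-A vs FL2-W) by flow cytometry; fractions in apoptosis/sub-G1, G1, S, G2-M.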
Background: Flow cytometry measures light scatter and fluorescence of single cells or particles in a stream.

Data set [3] relates to PC-3. Briefly: Induction of cell cycle arrest in human PC3 cells assessed as accumulation at S phase at 30 uM after 24 hrs by propidium iodide-staining based FACS analysis (reference value: 44 %). It is filed as functional. Summed up:
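PC-3 cells exposed 24 h at indicated concentrations, pelleted, fixed overnight in ice-cold 70% ethanol at 4 °C, RNase 0.2 mg/mL at 37 °C 1 h, propidium iodide 10 µg/mL 30 min in dark; 10,000 events acquired (FL2-A vs FL2-W); DNA histograms modelled for apoptotic (sub-G1), G1, S and G2-M fractions.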

Data set [4] is described as follows: Cytotoxicity against human PC3 cells assessed as cell growth inhibition after 6 hrs by MTT assay. It is filed as functional. The note with it: PC-3, 6 h. A general note: Tetrazolium assays rely on reduction of a dye to a coloured formazan, in cell work by metabolically active cells.
Data set [5] relates to PC-3. As to the kind of experiment: Induction of cell cycle arrest in human PC3 cells assessed as accumulation at S phase at 20 uM after 24 hrs by propidium iodide-staining based FACS analysis (reference value: 44 %). It is filed as functional. Summed up: as §1
Data set [6] has as its target Phosphatidylinositol 4,5-bisphosphate 3-kinase catalytic subunit alpha isoform (Homo sapiens, UniProt P42336). As to the kind of experiment: Inhibition of PI3Kalpha in human PC3 cells assessed as suppression of akt phosphorylation at Ser-473 residue at 30 uM Western blot analysis. The note with it: PC-3. It is filed as cell-based.
The test system of data set [7] is Mus musculus. Briefly: Toxicity in Swiss mouse implanted with Swiss mouse EAT cells assessed as body weight at 25 mg/kg, ip administered for 1 to 9 days measured on day 1 (reference value: 21.6 g). It is filed as organism-based. The conditions noted are these: in vivo.
For data set [8], the system named is Mus musculus. Briefly: Toxicity in Swiss mouse implanted with Swiss mouse EAT cells assessed as body weight at 15 mg/kg, ip administered for 1 to 9 days measured on day 9 (reference value: 22.8 g). It is filed as organism-based. The note with it: in vivo.
The nature of data set [9]: Downregulation of PI3Kgamma expression in human MCF7 cells at 30 uM by Western blot analysis. It is filed as functional, cell-based. Summed up:
(§2)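 MCF-7 or PC-3 cells (2 × 10^6) treated with compound, lysed (1 × 10^6 cells) in cold NP-40 buffer with protease inhibitors 30 min on ice, 12,000 g 10 min 4 °C. 50 µg protein per lane on SDS-PAGE, PVDF transfer, 5% milk block, primary antibody 2 h, HRP secondary 1 h, ECL on film; β-actin internal control.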

For data set [10], the system named is MCF7. As to the kind of experiment: Induction of cell cycle arrest in human MCF7 cells assessed as accumulation at S phase at 30 uM after 24 hrs by propidium iodide-staining based FACS analysis (reference value: 30 %). It is filed as functional. Summed up:
as §1

Data set [11] relates to MCF7. As to the kind of experiment: Induction of cell cycle arrest in human MCF7 cells assessed as accumulation at G2 phase at 30 uM after 24 hrs by propidium iodide-staining based FACS analysis (reference value: 20 %). It is filed as functional. Summed up:
as §1

In data set [12] the test system is Mus musculus. As to the kind of experiment: Toxicity in Swiss mouse implanted with Swiss mouse EAC cells assessed as body weight at 25 mg/kg, ip administered for 1 to 9 days measured on day 5 (reference value: 26.2 g). It is filed as organism-based, Ehrlich. The conditions noted are these: in vivo.
Data set [13] in a line: Downregulation of PI3Kalpha expression in human MCF7 cells at 30 uM by Western blot analysis. It is filed as functional, cell-based. Summed up: as §2

Sequence of Phosphatidylinositol 4,5-bisphosphate 3-kinase catalytic subunit alpha isoform (P42336 whole entry, canonical isoform): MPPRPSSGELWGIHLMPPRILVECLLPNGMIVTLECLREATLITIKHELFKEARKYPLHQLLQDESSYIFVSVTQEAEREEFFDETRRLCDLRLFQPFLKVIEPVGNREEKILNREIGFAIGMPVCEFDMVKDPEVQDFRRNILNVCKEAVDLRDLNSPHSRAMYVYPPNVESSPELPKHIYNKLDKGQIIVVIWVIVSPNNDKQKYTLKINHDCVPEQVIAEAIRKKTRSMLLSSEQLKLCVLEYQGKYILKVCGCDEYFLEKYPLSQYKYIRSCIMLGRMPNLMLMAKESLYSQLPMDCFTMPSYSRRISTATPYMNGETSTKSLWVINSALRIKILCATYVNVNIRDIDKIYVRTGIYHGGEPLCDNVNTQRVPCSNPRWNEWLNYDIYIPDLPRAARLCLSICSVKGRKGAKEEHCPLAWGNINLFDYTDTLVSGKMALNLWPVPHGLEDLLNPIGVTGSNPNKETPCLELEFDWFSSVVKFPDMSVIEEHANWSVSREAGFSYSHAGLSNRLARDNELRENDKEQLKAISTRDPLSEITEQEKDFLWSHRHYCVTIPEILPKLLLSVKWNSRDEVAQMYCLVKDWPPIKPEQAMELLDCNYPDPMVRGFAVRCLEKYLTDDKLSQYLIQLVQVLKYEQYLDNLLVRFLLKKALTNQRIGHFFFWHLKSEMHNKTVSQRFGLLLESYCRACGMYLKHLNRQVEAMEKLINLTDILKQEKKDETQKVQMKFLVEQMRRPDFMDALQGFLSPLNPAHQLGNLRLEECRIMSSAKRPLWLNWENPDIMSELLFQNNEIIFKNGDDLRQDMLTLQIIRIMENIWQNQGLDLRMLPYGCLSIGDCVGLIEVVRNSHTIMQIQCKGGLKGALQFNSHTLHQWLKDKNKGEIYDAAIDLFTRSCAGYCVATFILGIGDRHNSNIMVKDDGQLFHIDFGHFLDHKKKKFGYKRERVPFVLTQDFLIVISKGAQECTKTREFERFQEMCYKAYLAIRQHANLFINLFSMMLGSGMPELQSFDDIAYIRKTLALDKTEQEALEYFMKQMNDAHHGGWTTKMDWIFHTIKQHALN

As to `N#CCc1ccc(Nc2ncnc3ccc(-c4cncc5ccccc45)cc23)cc1`, the Activity in the data set on Mus musculus [1] came to 23.71 g; in the data set on PC-3 [2], 42%; in the data set with PC-3 [3] it was 46%; in the data set with PC-3 [5] it was 26%. In addition, in [4], the GI50 (as a rule, the concentration giving 50% growth inhibition) is 567 µM. The inhibition (usually the change of the read-out against control, counted positive when it falls) in data set [6] amounted to 50%.

As for `N#CCc1ccc(Nc2ncnc3ccc(-c4ccc5[nH]ccc5c4)cc23)cc1`, the Activity in the data set with Mus musculus [7] was 20.14 g; with Mus musculus [8] it was 20.71 g; in data set [9] it was 6%; in the data set with MCF7 [10], 53%; with MCF7 [11], 4%; in the data set with Mus musculus [12] it was 22 g. The Activity in data set [13] worked out at 44%.
